Assay results taken from ChEMBL document CHEMBL1138564, “Microwave-induced synthesis and anti-microbial activities of 7,10,11,12-tetrahydrobenzo[c]acridin-8(9H)-one derivatives” (2009).
Converted amounts (≈) assume the structure as drawn. The source made the active and inactive calls. The rule behind the calls is not given here.

Tests used:
Bacillus cereus [1] = assay: Antimicrobial activity against Bacillus cereus NCIM 2155 at 500 ug/disk after 24 hrs by disk diffusion method; type: functional; conditions: for zone of inhibition at 500 µg/disc: NCIM 2155, 24 h, read-out: DIZ
How it was run: (§1)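 Disc diffusion on Mueller–Hinton agar. 100 µl of bacterial suspension at 10⁸ CFU/ml is spread on the plate. Discs carry test compounds at two loadings, dissolved in DMSO; DMSO alone serves as negative control. Ofloxacin disc is the positive reference. Plates are incubated at 37 °C for 24 h, and the inhibition zone diameter is measured.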

Staphylococcus [2] = assay: Antimicrobial activity against Staphylococcus albus NCIM 2178 at 1000 ug/disk after 24 hrs by disk diffusion method; type: functional
How it was run: (§2)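 Disc diffusion. 100 µl of bacterial suspension at 10⁸ CFU/ml was spread on Mueller–Hinton agar. Discs loaded with test compound dissolved in DMSO were placed on the lawn, with a DMSO-only disc as negative control. Plates were incubated at 37 °C for 24 h, and the inhibition zone diameter was measured.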

Aspergillus fumigatus [3] = assay: Antimicrobial activity against Aspergillus fumigatus NCIM 902 at 500 ug/disk after 72 hrs by disk diffusion method; type: functional
How it was run: (§3)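 Disc diffusion on Sabouraud's dextrose agar. 100 µl of fungal suspension at 10⁶ CFU/ml is spread on the plate. Discs carry test compounds at two loadings in DMSO; DMSO alone is the negative control. Clotrimazole disc is the positive reference. Plates are incubated at 27 °C for 72 h, and the zone of inhibition diameter is measured.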

Pseudomonas aeruginosa = assay: Antimicrobial activity against Pseudomonas aeruginosa NCIM 2200 at 500 ug/disk after 24 hrs by disk diffusion method; type: functional; how it was run: as §2
Aspergillus flavus [4] = assay: Antimicrobial activity against Aspergillus flavus NCIM 902 at 500 ug/disk after 72 hrs by disk diffusion method; type: functional; conditions: NCIM 902, 72 h, read-out: DIZ; how it was run: as §3
Aliivibrio fischeri [5] = assay: Antimicrobial activity against Vibrio fischeri NCIM 2154 at 500 ug/disk after 24 hrs by disk diffusion method; type: functional; how it was run: as §2
Bacillus subtilis = assay: Antimicrobial activity against Bacillus subtilis NCIM 2063 at 500 ug/disk after 24 hrs by disk diffusion method; type: functional; conditions: for zone of inhibition at 500 µg/disc: NCIM 2063, 24 h, read-out: DIZ; how it was run: as §1
Aliivibrio fischeri [6] = assay: Antimicrobial activity against Vibrio fischeri NCIM 2154 after 24 hrs by serial dilution method; type: functional; conditions: NCIM 2154, 24 h
Trichoderma viride [7] = assay: Antimicrobial activity against Trichoderma viride NCIM 1195 at 1000 ug/disk after 72 hrs by disk diffusion method; type: functional; conditions: NCIM 1195, 72 h, read-out: DIZ
How it was run: (§4)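 Fungal disc diffusion. 100 µl of suspension at 10⁶ CFU/ml was spread on Sabouraud's dextrose agar. Discs carrying test compound in DMSO were applied, with a DMSO-only disc as negative control. Plates were incubated at 27 °C for 72 h, and the zone of inhibition diameter was measured.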

Aspergillus flavus [8] = assay: Antimicrobial activity against Aspergillus flavus NCIM 902 after 72 hrs by serial dilution method; type: functional; conditions: NCIM 535, 72 h, in the assay text read “NCIM 535” for “NCIM 902”
How it was run: (§5)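 MIC by broth dilution in Sabouraud's dextrose broth, only for fungi sensitive in disc diffusion. Two-fold serial dilutions of compounds are made in 1 ml broth per tube, range 3.9 to 1000. Inoculated tubes are incubated at 27 °C for 72 h.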

Salmonella typhimurium = assay: Antimicrobial activity against Salmonella Typhimurium NCIM 2501 at 1000 ug/disk after 24 hrs by disk diffusion method; type: functional, Salmonella enterica subsp. enterica serovar Typhimurium; conditions: for diameter of the inhibition zone (DIZ): Salmonella enterica subsp. enterica serovar Typhimurium; how it was run: as §2
Bacillus cereus [9] = assay: Antimicrobial activity against Bacillus cereus NCIM 2155 at 1000 ug/disk after 24 hrs by disk diffusion method; type: functional; conditions: for zone of inhibition at 1000 µg/disc: NCIM 2155, 24 h, read-out: DIZ; how it was run: as §1
Klebsiella aerogenes = assay: Antimicrobial activity against Klebsiella aerogenes NCIM 2239 at 500 ug/disk after 24 hrs by disk diffusion method; type: functional; how it was run: as §1
Penicillium chrysogenum [10] = assay: Antimicrobial activity against Penicillium chrysogenum NCIM 707 at 500 ug/disk after 72 hrs by disk diffusion method; type: functional; how it was run: as §3
Rhodotorula mucilaginosa = assay: Antimicrobial activity against Rhodotorula rubra NCIM 3174 at 500 ug/disk after 72 hrs by disk diffusion method; type: functional; conditions: NCIM 3174, 72 h, read-out: DIZ; how it was run: as §4
Trichoderma viride [11] = assay: Antimicrobial activity against Trichoderma viride NCIM 1195 after 72 hrs by serial dilution method; type: functional; conditions: NCIM 1195, 72 h
How it was run: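 MIC by broth dilution in Sabouraud's dextrose broth, run only on fungi found sensitive in the disc assay. Twofold serial dilutions were made in 1 ml broth per tube, covering 3.9 to 1000. Inoculated tubes were incubated at 27 °C for 72 h.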

Escherichia coli [12] = assay: Antimicrobial activity against Escherichia coli NCIM 2065 at 1000 ug/disk after 24 hrs by disk diffusion method; type: functional; conditions: NCIM 2065, 24 h, read-out: DIZ; how it was run: as §1
[13] = tested on: Rhodococcus corynebacterioides; assay: Antimicrobial activity against Corynebacterium rubrum NCIM 2252 at 500 ug/disk after 24 hrs by disk diffusion method; type: functional; conditions: Rhodococcoides corynebacterioides; how it was run: as §1
[14] = tested on: Rhodococcus corynebacterioides; assay: Antimicrobial activity against Corynebacterium rubrum NCIM 2252 at 1000 ug/disk after 24 hrs by disk diffusion method; type: functional; conditions: Rhodococcoides corynebacterioides; how it was run: as §1
Penicillium chrysogenum [15] = assay: Antimicrobial activity against Penicillium chrysogenum NCIM 707 at 1000 ug/disk after 72 hrs by disk diffusion method; type: functional; how it was run: as §3
Staphylococcus [16] = assay: Antimicrobial activity against Staphylococcus albus NCIM 2178 at 500 ug/disk after 24 hrs by disk diffusion method; type: functional; how it was run: as §2
Escherichia coli [17] = assay: Antimicrobial activity against Escherichia coli NCIM 2065 after 24 hrs by serial dilution method; type: functional; conditions: NCIM 2065, 24 h
How it was run: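 Broth dilution MIC in nutrient broth, run only for organisms found sensitive in disc diffusion. Compounds are two-fold serially diluted in 1 ml sterile broth per tube, spanning 3.9 to 1000. Inoculated tubes are incubated at 37 °C for 24 h.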

Aspergillus flavus [18] = assay: Antimicrobial activity against Aspergillus flavus NCIM 902 at 1000 ug/disk after 72 hrs by disk diffusion method; type: functional; conditions: NCIM 902, 72 h, read-out: DIZ; how it was run: as §3
Proteus vulgaris [19] = assay: Antimicrobial activity against Proteus vulgaris NCIM 2027 at 1000 ug/disk after 24 hrs by disk diffusion method; type: functional; how it was run: as §1
Trichoderma viride [20] = assay: Antimicrobial activity against Trichoderma viride NCIM 1195 at 500 ug/disk after 72 hrs by disk diffusion method; type: functional; conditions: NCIM 1195, 72 h, read-out: DIZ; how it was run: as §4
Aspergillus fumigatus [21] = assay: Antimicrobial activity against Aspergillus fumigatus NCIM 902 at 1000 ug/disk after 72 hrs by disk diffusion method; type: functional; conditions: for zone of inhibition at 1000 µg/disc: NCIM 902, 72 h, read-out: DIZ; how it was run: as §3
Proteus vulgaris [22] = assay: Antimicrobial activity against Proteus vulgaris NCIM 2027 at 500 ug/disk after 24 hrs by disk diffusion method; type: functional; how it was run: as §1
Escherichia coli [23] = assay: Antimicrobial activity against Escherichia coli NCIM 2065 at 500 ug/disk after 24 hrs by disk diffusion method; type: functional; conditions: for zone of inhibition at 500 µg/disc: NCIM 2065, 24 h, read-out: DIZ; how it was run: as §1
Aspergillus parasiticus [24] = assay: Antimicrobial activity against Aspergillus parasiticus NCIM 904 after 72 hrs by serial dilution method; type: functional; conditions: NCIM 904, 72 h; how it was run: as §5
Lipomyces lipofer [25] = assay: Antimicrobial activity against Lipomyces lipofer NCIM 3252 at 500 ug/disk after 72 hrs by disk diffusion method; type: functional; how it was run: as §3
Aspergillus parasiticus [26] = assay: Antimicrobial activity against Aspergillus parasiticus NCIM 904 at 500 ug/disk after 72 hrs by disk diffusion method; type: functional; conditions: NCIM 904, 72 h, read-out: DIZ; how it was run: as §3
Lipomyces lipofer [27] = assay: Antimicrobial activity against Lipomyces lipofer NCIM 3252 at 1000 ug/disk after 72 hrs by disk diffusion method; type: functional; how it was run: as §3

| SMILES | zone of inhibition at 500 µg/disc (Bacillus cereus [1]) [mm] | diameter of the inhibition zone (DIZ) (Staphylococcus [2]) | diameter of the inhibition zone (DIZ) (Pseudomonas aeruginosa) | zone of inhibition at 500 µg/disc (Aspergillus flavus [4]) [mm] | zone of inhibition at 1000 µg/disc (Trichoderma viride [7]) [mm] | MIC (Aspergillus flavus [8]) [µg/mL] | diameter of the inhibition zone (DIZ) (Penicillium chrysogenum [10]) | zone of inhibition at 500 µg/disc (Rhodotorula mucilaginosa) [mm] | MIC (Trichoderma viride [11]) [µg/mL] | zone of inhibition at 1000 µg/disc (Escherichia coli [12]) [mm] | diameter of the inhibition zone (DIZ) (Staphylococcus [16]) | MIC (Escherichia coli [17]) [µg/mL] | zone of inhibition at 1000 µg/disc (Aspergillus flavus [18]) [mm] | diameter of the inhibition zone (DIZ) (Proteus vulgaris [19]) | zone of inhibition at 500 µg/disc (Trichoderma viride [20]) [mm] | diameter of the inhibition zone (DIZ) (Proteus vulgaris [22]) | MIC (Aspergillus parasiticus [24]) [µg/mL] | diameter of the inhibition zone (DIZ) (Lipomyces lipofer [25]) | zone of inhibition at 500 µg/disc (Aspergillus parasiticus [26]) [mm] | diameter of the inhibition zone (DIZ) (Lipomyces lipofer [27]) | further results |
| --- | --- | --- | --- | --- | --- | --- | --- | --- | --- | --- | --- | --- | --- | --- | --- | --- | --- | --- | --- | --- | --- |
| CC1(C)CC(=O)C2=C(C1)Nc1c(ccc3ccccc13)C2c1ccccc1O (stereo not given) | 7 | inactive | inactive | 9 | 12 | 62.5 (≈ 169 µM) | inactive | 10 | 31.2 (≈ 84.4 µM) | 8 | inactive | 125 (≈ 338 µM) | 10 | inactive | 10 | inactive | 3.9 (≈ 10.6 µM) | inactive | 10 | inactive | diameter of the inhibition zone (DIZ) (Aspergillus fumigatus [3]): inactive; diameter of the inhibition zone (DIZ) (Aliivibrio fischeri [5]): inactive; diameter of the inhibition zone (DIZ) (Bacillus subtilis): inactive; MIC (Aliivibrio fischeri [6]): 125 µg/mL (≈ 338 µM); zone of inhibition at 1000 µg/disc (Salmonella typhimurium; Salmonella enterica, NCIM 2501, 24 h, read-out: DIZ): 11 mm; zone of inhibition at 1000 µg/disc (Bacillus cereus [9]): 10 mm; zone of inhibition at 500 µg/disc (Klebsiella aerogenes; NCIM 2239, 24 h, read-out: DIZ): 7 mm; diameter of the inhibition zone (DIZ) [13]: inactive; diameter of the inhibition zone (DIZ) [14]: inactive; diameter of the inhibition zone (DIZ) (Penicillium chrysogenum [15]): inactive; diameter of the inhibition zone (DIZ) (Aspergillus fumigatus [21]): inactive; diameter of the inhibition zone (DIZ) (Escherichia coli [23]): inactive |
| O=C1CCCC2=C1C(c1cccc(Cl)c1)c1ccc3ccccc3c1N2 (stereo not given) | – | inactive | inactive | 9 | 10 | 62.5 (≈ 174 µM) | inactive | 8 | 125 (≈ 347 µM) | 9 | inactive | 62.5 (≈ 174 µM) | 11 | inactive | 8 | inactive | 15.6 (≈ 43.4 µM) | inactive | 12 | inactive | diameter of the inhibition zone (DIZ) (Bacillus cereus [1]): inactive; zone of inhibition at 500 µg/disc (Aspergillus fumigatus [3]; NCIM 902, 72 h, read-out: DIZ): 8 mm; zone of inhibition at 500 µg/disc (Aliivibrio fischeri [5]; NCIM 2154, 24 h, read-out: DIZ): 9 mm; zone of inhibition at 500 µg/disc (Bacillus subtilis): 8 mm; MIC (Aliivibrio fischeri [6]): 62.5 µg/mL (≈ 174 µM); diameter of the inhibition zone (DIZ) (Salmonella typhimurium): inactive; diameter of the inhibition zone (DIZ) (Bacillus cereus [9]): inactive; diameter of the inhibition zone (DIZ) (Klebsiella aerogenes): inactive; zone of inhibition at 500 µg/disc ([13]; NCIM 2252, 24 h, read-out: DIZ): 7 mm; zone of inhibition at 1000 µg/disc ([14]; NCIM 2252, 24 h, read-out: DIZ): 9 mm; diameter of the inhibition zone (DIZ) (Penicillium chrysogenum [15]): inactive; zone of inhibition at 1000 µg/disc (Aspergillus fumigatus [21]): 12 mm; zone of inhibition at 500 µg/disc (Escherichia coli [23]): 7 mm |
| O=C1CCCC2=C1C(c1ccccc1O)c1ccc3ccccc3c1N2 (stereo not given) | 7 | inactive | inactive | 8 | 10 | 31.2 (≈ 91.4 µM) | inactive | 11 | 62.5 (≈ 183 µM) | 9 | inactive | 125 (≈ 366 µM) | 11 | inactive | 9 | inactive | 62.5 (≈ 183 µM) | inactive | 9 | inactive | diameter of the inhibition zone (DIZ) (Aspergillus fumigatus [3]): inactive; diameter of the inhibition zone (DIZ) (Aliivibrio fischeri [5]): inactive; zone of inhibition at 500 µg/disc (Bacillus subtilis): 8 mm; diameter of the inhibition zone (DIZ) (Salmonella typhimurium): inactive; zone of inhibition at 1000 µg/disc (Bacillus cereus [9]): 8 mm; diameter of the inhibition zone (DIZ) (Klebsiella aerogenes): inactive; diameter of the inhibition zone (DIZ) [13]: inactive; diameter of the inhibition zone (DIZ) [14]: inactive; zone of inhibition at 1000 µg/disc (Penicillium chrysogenum [15]; NCIM 707, 72 h, read-out: DIZ): 9 mm; zone of inhibition at 1000 µg/disc (Aspergillus fumigatus [21]): 12 mm; zone of inhibition at 500 µg/disc (Escherichia coli [23]): 8 mm |
